Data as given in ChEMBL document CHEMBL2311539, “3,6-Diamino-4-(2-halophenyl)-2-benzoylthieno[2,3-b]pyridine-5-carbonitriles are selective inhibitors of Plasmodium falciparum glycogen synthase kinase-3” (J Med Chem, 2013).

How the values were obtained:
[1] = biological target: MAP kinase-activated protein kinase 2 (Homo sapiens) (UniProt P49137); test: Inhibition of MAPKAP-K2 (unknown origin) at 10 uM
In short: (§1)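 Dundee human kinase selectivity panel (77 kinases); test compound at 1 and 10 μM, percentage kinase inhibition recorded.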

[2] = Inhibition of Leishmania donovani GSK-3
[3] = biological target: Dual specificity mitogen-activated protein kinase kinase 1 (Homo sapiens) (UniProt Q02750); test: Inhibition of MKK1 (unknown origin) at 10 uM; in short: as §1
Chain of Dual specificity mitogen-activated protein kinase kinase 1 (Homo sapiens) (Q02750 whole entry): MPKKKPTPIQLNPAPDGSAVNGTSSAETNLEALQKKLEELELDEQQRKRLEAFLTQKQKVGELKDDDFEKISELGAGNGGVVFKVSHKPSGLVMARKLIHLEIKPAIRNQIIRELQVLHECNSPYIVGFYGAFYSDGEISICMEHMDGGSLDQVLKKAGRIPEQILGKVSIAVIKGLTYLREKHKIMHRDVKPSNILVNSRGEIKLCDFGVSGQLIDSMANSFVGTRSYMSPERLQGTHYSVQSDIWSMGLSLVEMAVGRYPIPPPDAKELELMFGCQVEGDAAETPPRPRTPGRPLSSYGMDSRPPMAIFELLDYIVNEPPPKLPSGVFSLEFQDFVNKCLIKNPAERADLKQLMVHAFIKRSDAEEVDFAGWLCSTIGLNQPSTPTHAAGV

[4] = biological target: T1, Inhibitor of nuclear factor kappa-B kinase subunit epsilon (Homo sapiens) (UniProt Q14164); test: Inhibition of IKK-epsilon (unknown origin) at 10 uM; in short: as §1
T1 sequence (whole entry): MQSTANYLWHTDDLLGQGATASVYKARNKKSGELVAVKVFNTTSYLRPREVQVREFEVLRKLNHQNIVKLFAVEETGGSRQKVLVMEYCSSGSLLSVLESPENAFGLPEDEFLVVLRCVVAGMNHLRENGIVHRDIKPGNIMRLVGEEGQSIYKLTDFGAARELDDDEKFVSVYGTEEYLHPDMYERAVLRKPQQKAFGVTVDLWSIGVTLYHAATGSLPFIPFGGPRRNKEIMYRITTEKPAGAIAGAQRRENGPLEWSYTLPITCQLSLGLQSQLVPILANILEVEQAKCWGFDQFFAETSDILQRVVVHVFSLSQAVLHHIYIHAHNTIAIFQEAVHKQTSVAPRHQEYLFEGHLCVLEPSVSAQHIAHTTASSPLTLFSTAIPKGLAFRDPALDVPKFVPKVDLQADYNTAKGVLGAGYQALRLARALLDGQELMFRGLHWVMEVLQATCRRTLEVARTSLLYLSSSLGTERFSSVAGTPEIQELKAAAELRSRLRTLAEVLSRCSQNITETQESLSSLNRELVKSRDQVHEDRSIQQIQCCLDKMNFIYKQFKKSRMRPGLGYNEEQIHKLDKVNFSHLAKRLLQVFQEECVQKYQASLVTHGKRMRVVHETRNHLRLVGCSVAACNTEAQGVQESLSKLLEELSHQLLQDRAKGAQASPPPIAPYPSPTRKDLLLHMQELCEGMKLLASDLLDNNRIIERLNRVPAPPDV

[5] = biological target: T2, Serine/threonine-protein kinase BRSK2 (Homo sapiens) (UniProt Q8IWQ3); test: Inhibition of BRSK2 (unknown origin) at 10 uM; in short: as §1
T2 sequence (whole entry): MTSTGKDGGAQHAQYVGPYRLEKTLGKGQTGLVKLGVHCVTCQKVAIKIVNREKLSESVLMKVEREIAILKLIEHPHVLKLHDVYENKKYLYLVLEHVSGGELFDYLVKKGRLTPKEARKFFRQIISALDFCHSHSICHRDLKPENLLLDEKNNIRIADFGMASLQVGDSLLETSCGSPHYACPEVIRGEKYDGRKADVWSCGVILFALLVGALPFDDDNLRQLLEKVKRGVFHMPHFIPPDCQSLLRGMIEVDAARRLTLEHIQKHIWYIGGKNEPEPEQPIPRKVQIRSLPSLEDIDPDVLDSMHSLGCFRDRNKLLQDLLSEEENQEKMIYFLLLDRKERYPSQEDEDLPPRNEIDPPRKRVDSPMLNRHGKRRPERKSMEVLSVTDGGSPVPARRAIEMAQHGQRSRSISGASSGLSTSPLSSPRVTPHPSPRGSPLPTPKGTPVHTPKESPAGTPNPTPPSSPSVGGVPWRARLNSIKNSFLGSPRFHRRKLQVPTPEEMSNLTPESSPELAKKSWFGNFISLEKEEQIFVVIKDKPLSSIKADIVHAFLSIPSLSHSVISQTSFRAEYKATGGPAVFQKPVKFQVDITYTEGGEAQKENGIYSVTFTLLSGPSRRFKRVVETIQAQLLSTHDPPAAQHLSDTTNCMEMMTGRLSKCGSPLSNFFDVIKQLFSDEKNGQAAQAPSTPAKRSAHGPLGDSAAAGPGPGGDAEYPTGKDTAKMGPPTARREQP

[6] = Inhibition of Plasmodium knowlesi recombinant His6-tagged GSK-3 expressed in Escherichia coli using GS-1 peptide as substrate after 30 mins by scintillation counting analysis in presence of gamma-33P-ATP
In short: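 P. knowlesi GSK3 gene in pBAD-Thio-TOPO, expressed in E. coli TOP10 (ampicillin, 37 °C, 0.02% arabinose for 4 h), Ni-NTA purified. Radiometric assay: 40 μM GS-1 peptide in buffer A pH 7.5 (MgCl2, EGTA, DTT, heparin, BSA) with 15 μM γ-33P-ATP, 30 min at 30 °C. P81 filter binding, scintillation counting. IC50 from triplicate dose-response curves.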

Plasmodium falciparum = test: Antiplasmodial activity against Plasmodium falciparum after 72 hrs by luciferase reporter gene assay; format: functional, organism-based; conditions: 48 h, in the assay text read “48 hrs” for “72 hrs”
In short: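 NF54:LUC P. falciparum erythrocytic stages (luciferase under hrp2 promoter) at 3% parasitemia, 25% hematocrit; compounds in RPMI-1640 with 1% DMSO, triplicate wells; untreated, DMSO-only and non-luciferase NF54 blank wells. […] Bright-Glo lysis, luminescence read.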

[7] = biological target: Tyrosine-protein kinase BTK (Homo sapiens) (UniProt Q06187); test: Inhibition of BTK (unknown origin) at 10 uM; in short: as §1
Chain of Tyrosine-protein kinase BTK (Homo sapiens) (Q06187 whole entry): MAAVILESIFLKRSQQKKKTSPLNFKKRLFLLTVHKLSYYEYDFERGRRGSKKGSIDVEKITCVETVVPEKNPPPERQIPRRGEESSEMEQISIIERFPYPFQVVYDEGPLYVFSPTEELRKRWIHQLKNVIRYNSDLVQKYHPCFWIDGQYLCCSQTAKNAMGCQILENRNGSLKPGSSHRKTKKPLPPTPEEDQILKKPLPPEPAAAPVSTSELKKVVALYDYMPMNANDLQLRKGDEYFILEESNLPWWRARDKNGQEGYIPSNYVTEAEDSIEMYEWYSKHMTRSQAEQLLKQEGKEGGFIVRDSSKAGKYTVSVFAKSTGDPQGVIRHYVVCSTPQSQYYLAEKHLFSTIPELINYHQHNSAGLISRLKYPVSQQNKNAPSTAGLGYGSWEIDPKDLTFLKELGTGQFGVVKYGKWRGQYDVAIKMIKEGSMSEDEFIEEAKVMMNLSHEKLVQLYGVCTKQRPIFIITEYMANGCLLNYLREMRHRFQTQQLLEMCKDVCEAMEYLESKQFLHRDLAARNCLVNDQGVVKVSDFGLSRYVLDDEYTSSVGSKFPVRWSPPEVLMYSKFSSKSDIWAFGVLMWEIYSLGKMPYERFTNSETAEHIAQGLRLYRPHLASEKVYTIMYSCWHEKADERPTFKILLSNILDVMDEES

[8] = Inhibition of Plasmodium falciparum recombinant GSK-3 by radiometric protein kinase assay
In short: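 His6-tagged recombinant GSK-3 expressed in E. coli (TOP10/pBAD-Thio-TOPO for P. falciparum and T. gondii, arabinose-induced; BL21(DE3)-pRARE2/pET15 for C. parvum, IPTG at 15 °C), Ni-NTA purified. Assayed with 40 μM GS-1 phosphopeptide, 15 μM γ-33P-ATP in pH 7.5 Tris buffer with MgCl2, EGTA, DTT, heparin, BSA; 30 min, 30 °C; P81 paper, phosphoric acid washes, scintillation counting. DMSO controls; dose-response IC50, triplicate points.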

[9] = biological target: Insulin receptor (Homo sapiens) (UniProt P06213); test: Inhibition of IR-HIS (unknown origin) at 10 uM; in short: as §1
Chain of Insulin receptor (Homo sapiens) (P06213 28-758 limits assumed): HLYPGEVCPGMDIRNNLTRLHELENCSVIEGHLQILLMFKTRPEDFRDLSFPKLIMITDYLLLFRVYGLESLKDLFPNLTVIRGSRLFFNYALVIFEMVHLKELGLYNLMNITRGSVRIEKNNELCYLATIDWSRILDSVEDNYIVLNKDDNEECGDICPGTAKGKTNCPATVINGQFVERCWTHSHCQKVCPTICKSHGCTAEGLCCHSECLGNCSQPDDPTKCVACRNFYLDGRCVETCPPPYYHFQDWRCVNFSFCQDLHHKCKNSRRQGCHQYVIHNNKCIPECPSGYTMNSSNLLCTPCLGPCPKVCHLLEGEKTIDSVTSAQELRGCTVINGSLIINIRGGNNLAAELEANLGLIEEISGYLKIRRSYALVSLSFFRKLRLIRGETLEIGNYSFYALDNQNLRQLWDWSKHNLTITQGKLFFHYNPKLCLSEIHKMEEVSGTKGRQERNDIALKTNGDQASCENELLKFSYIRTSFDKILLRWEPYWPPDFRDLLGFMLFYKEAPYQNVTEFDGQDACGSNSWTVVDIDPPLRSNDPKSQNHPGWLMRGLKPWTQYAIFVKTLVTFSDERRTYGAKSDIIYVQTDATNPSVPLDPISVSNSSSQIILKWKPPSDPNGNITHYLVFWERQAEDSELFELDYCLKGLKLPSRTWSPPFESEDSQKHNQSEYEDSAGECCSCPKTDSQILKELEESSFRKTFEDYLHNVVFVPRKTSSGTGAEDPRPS
Chain of Insulin receptor (Homo sapiens) (P06213 763-1382 limits assumed): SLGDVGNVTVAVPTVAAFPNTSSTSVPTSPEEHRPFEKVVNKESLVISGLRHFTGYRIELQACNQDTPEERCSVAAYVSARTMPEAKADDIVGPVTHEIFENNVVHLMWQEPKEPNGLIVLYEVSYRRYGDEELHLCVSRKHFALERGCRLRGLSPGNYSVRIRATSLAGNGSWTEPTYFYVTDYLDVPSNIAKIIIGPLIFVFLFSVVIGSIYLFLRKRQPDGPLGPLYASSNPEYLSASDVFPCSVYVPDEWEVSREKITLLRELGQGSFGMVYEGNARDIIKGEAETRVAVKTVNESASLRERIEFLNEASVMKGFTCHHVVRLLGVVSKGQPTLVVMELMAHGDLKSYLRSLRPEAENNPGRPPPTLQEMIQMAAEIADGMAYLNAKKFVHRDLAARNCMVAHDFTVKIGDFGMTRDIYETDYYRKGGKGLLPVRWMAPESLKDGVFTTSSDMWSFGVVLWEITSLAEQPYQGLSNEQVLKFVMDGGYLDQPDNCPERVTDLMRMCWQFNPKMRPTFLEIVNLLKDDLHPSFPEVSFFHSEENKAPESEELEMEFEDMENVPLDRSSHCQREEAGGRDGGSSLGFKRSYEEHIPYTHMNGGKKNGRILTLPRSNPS

Chain of MAP kinase-activated protein kinase 2 (Homo sapiens) (P49137 whole entry, looked up): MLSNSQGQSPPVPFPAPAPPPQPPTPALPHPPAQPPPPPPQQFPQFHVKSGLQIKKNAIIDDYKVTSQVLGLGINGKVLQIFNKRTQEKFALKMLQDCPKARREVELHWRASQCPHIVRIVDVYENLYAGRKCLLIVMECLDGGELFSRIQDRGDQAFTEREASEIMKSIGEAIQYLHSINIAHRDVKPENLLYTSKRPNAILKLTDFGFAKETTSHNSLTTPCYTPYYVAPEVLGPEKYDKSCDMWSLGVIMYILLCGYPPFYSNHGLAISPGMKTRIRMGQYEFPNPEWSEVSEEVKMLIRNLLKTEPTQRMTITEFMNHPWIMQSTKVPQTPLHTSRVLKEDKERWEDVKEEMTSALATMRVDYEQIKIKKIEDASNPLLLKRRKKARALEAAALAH

- inhibition [1]: > 50%
- IC50 [2]: 72 µM
- inhibition [3]: > 50%
- inhibition [4]: > 50%
- inhibition [5]: > 50%
- IC50 [6]: 2.45 µM
- EC50 (Plasmodium falciparum): 5.5 µM
- inhibition [7]: > 50%
- IC50 [8]: 0.48 µM
- inhibition [9]: > 50%
Compound: N#Cc1c(N)nc2sc(C(=O)c3cccc(Cl)c3)c(N)c2c1-c1ccccc1Cl
